Assay results taken from publication PMC7654701 (Chemical communications (Cambridge, England), 2020).

Tests used:
class I HDACs = conditions: cited from earlier work
HDAC3 = HDAC3 (Homo sapiens, UniProt O15379); test: Western blot analysis of HDAC3 degradation in breast cancer cells; assay type: cell-based
Outline: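 MDA-MB-468 cells were treated with test compound for 14 h, and HDAC3 was assessed by western blot with band intensity normalized to α-tubulin. For the mechanism arm, cells were pretreated for 1 h with 1 μM MG132 or 10 μM VHL032 before 125 nM compound. A time course used 125 nM. For washout, cells got 125 nM for 14 h, then drug-free medium for additional time.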

T47D = test: Colony formation assay; assay type: cell-based; conditions: T47D breast cancer cells
Outline: (§1)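 Cells were grown with test compound, and the medium with freshly added compound was replaced every five days until colonies reached suitable size. Colonies were then stained. Four biological replicates.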

HDAC6 = target: T1, HDAC6 (Homo sapiens, UniProt Q9UBN7); test: Western blot analysis of HDAC6 protein level in MDA-MB-468 cells; assay type: cell-based; conditions: 14 h treatment
T1 sequence (Q9UBN7 1-1215): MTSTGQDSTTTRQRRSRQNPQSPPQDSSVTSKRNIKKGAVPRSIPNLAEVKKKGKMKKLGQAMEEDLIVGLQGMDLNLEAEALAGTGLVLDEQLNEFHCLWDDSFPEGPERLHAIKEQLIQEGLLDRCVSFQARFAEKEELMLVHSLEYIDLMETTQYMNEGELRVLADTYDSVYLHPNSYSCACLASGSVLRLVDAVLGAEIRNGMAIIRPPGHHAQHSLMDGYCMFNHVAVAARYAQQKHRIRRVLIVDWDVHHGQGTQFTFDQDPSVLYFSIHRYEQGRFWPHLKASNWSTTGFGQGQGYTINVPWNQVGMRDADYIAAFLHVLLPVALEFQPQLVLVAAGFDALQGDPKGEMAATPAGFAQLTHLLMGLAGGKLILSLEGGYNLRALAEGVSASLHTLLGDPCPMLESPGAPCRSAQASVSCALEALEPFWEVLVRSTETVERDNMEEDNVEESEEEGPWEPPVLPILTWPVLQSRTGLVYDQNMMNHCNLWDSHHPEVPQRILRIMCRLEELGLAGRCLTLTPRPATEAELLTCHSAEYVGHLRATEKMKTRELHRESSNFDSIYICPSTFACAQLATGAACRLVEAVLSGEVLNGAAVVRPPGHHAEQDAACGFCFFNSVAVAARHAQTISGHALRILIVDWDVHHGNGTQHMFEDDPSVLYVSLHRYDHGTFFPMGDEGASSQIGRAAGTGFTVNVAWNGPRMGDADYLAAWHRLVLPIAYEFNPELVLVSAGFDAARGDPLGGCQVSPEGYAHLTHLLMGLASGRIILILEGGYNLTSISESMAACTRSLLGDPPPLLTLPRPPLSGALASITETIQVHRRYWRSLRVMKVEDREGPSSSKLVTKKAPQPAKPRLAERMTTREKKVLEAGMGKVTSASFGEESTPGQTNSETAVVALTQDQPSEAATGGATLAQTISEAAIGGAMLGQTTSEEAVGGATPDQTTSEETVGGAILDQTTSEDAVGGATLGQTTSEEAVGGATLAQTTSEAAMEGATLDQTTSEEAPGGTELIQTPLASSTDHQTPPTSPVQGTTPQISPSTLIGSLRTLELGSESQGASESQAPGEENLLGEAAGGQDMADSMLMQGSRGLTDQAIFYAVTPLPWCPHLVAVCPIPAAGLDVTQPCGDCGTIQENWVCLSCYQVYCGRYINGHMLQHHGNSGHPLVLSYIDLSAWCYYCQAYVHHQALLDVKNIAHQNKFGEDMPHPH
Outline: (§2)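 MDA-MB-468 cells were treated with test compound for 14 h, then the HDAC isoform protein level was assessed by western blot.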

HDAC1 = HDAC1 (Homo sapiens, UniProt Q13547); test: Western blot analysis of HDAC1 protein level in breast cancer cells; assay type: cell-based; conditions: MDA-MB-468 cells, 14 h treatment
Outline: as §2

HDACs = test: HDAC-Glo I/II Assays; assay type: biochemical; conditions: Table S1
HDAC2 = HDAC2 (Homo sapiens, UniProt Q92769); test: Western blot analysis of HDAC2 protein level in breast cancer cells; assay type: cell-based; conditions: MDA-MB-468 cells, 14 h treatment
Outline: as §2

HCC1143 = test: Colony formation assay; assay type: cell-based; conditions: HCC1143 breast cancer cells
Outline: as §1

BT549 = test: Colony formation assay; assay type: cell-based; conditions: BT549 breast cancer cells
Outline: as §1

Cytotoxicity = assay type: cell-based; conditions: Fig. S3
[1] = test system: histone acetylation at H3K27 and H4K5; test: Western blot analysis of histone acetylation; assay type: cell-based
MDA-MB-468 cells = test: Colony formation assay; assay type: cell-based; conditions: difference was moderate
Outline: as §1

Chain of HDAC3 (O15379 whole entry): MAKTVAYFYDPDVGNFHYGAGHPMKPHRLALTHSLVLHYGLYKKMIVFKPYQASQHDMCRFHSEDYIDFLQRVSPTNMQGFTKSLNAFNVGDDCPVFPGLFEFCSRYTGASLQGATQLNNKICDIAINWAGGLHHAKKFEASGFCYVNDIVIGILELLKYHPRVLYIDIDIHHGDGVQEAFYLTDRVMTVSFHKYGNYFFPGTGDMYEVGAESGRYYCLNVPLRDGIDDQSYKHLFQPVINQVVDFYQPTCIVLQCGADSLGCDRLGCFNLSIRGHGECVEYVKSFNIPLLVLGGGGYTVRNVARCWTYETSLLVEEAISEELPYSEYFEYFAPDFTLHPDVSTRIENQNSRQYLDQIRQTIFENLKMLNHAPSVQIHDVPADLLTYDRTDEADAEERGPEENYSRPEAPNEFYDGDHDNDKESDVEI
Chain of HDAC3 (Q9Y618 whole entry partner): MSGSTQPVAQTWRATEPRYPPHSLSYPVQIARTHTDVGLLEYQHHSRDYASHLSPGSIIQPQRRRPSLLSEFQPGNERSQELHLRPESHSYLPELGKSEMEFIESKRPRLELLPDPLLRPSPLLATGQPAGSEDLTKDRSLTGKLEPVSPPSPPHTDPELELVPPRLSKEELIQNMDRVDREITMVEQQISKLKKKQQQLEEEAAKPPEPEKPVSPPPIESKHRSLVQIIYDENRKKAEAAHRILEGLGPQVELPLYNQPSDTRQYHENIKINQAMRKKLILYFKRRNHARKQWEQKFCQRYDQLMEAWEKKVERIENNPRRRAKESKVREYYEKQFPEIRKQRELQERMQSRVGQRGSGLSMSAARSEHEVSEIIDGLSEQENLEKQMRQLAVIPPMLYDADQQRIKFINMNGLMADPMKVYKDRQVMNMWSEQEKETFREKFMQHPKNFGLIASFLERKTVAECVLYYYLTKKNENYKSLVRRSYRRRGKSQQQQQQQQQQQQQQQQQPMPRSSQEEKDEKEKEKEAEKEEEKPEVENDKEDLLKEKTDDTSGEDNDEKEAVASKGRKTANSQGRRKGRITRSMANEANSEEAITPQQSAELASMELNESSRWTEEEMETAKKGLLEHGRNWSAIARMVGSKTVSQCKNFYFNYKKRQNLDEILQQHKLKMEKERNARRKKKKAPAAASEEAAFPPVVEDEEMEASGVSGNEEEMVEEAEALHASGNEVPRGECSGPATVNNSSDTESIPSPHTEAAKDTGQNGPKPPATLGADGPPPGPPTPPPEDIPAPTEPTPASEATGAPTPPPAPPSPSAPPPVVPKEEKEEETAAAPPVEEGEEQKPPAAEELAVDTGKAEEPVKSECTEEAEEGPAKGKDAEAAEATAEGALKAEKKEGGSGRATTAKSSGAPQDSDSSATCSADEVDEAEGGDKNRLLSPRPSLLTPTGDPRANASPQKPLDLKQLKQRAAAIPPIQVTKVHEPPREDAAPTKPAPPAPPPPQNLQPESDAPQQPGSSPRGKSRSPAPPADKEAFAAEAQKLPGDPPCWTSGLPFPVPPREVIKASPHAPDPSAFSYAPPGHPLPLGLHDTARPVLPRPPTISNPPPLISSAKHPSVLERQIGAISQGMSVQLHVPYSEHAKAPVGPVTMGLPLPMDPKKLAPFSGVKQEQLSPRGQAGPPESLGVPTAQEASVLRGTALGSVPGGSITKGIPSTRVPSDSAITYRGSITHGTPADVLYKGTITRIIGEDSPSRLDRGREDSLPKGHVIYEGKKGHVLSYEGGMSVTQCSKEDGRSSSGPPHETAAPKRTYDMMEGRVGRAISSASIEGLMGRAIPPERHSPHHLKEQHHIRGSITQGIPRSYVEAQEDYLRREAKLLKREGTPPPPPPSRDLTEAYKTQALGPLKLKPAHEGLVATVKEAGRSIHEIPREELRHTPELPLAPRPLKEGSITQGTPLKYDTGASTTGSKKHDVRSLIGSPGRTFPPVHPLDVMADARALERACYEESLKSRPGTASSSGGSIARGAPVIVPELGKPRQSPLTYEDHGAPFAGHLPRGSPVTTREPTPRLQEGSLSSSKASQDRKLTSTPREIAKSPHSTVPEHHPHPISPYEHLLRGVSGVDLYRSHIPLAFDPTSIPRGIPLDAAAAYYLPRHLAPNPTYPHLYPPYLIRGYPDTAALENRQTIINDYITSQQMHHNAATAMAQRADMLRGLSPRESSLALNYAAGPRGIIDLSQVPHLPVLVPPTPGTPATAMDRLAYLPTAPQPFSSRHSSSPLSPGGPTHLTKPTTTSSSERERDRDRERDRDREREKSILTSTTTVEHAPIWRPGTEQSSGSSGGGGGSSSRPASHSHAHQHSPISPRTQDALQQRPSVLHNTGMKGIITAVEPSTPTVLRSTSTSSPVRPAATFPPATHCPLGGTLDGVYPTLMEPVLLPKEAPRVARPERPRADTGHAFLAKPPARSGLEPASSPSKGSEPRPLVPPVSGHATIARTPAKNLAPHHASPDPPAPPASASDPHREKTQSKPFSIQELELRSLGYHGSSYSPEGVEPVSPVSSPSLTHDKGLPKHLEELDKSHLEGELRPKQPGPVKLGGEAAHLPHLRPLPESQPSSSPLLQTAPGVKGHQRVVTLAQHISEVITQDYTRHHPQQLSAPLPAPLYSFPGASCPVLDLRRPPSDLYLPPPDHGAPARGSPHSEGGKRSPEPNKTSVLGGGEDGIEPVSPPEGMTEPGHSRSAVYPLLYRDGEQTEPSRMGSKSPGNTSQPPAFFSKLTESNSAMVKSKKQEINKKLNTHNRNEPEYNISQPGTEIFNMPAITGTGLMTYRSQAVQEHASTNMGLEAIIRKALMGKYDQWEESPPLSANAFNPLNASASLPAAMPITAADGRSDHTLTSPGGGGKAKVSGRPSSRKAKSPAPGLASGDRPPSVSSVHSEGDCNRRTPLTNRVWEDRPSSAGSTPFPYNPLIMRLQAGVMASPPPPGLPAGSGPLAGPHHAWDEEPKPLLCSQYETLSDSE
Chain of HDAC2 (Q92769 whole entry): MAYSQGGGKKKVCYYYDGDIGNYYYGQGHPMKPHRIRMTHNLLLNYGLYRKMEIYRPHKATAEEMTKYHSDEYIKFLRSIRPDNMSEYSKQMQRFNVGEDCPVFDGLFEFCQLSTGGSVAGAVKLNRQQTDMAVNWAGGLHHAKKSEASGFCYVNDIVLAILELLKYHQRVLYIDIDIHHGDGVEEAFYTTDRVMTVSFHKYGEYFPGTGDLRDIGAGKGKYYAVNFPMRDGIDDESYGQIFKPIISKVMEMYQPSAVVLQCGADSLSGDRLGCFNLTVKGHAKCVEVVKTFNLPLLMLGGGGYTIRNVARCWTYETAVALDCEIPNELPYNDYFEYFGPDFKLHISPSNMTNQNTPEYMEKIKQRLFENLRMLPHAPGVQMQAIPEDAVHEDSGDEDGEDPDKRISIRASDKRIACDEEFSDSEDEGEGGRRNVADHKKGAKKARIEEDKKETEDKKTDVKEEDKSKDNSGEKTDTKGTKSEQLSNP
Chain of HDAC1 (Q13547 whole entry): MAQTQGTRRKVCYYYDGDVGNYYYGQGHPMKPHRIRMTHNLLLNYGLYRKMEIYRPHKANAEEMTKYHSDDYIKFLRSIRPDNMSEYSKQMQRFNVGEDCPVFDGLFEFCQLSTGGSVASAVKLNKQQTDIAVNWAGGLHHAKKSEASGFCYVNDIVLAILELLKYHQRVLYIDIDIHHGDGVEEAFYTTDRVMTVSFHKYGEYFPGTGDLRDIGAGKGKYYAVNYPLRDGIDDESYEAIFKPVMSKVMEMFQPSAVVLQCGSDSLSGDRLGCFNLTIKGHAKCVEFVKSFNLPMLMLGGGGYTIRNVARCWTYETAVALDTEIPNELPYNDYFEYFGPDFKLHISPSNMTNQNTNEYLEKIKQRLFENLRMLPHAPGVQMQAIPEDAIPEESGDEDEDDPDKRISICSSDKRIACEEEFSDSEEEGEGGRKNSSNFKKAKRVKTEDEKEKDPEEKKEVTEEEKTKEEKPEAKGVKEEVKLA

CCCCNNC(=O)c1ccc(-c2ccccc2)cc1 [SR-3558]
HDAC isozyme binding preference (class I HDACs; benzoylhydrazide ZBG): preferentially binds to HDAC3 | inhibition of class I HDACs (class I HDACs): potent and selective inhibitor

CCCNNC(=O)c1ccc(-c2ccc(NC(=O)CCCCCCC(=O)N[C@H](C(=O)N3C[C@@H](O)C[C@@H]3C(=O)N[C@@H](C)c3ccc(-c4scnc4C)cc3)C(C)(C)C)cc2)cc1 [XZ9002-NC]
HDAC3 degradation (HDAC3; MDA-MB-468 cells, Fig. 2B): did not induce HDAC3 degradation

CCCNNC(=O)c1ccc(-c2ccc(NC(=O)CCCCCCC(=O)N[C@H](C(=O)N3C[C@H](O)C[C@H]3C(=O)N[C@@H](C)c3ccc(-c4scnc4C)cc3)C(C)(C)C)cc2)cc1 [XZ9002]
suppression of clonogenic growth compared to XZ9002-NC (T47D): markedly more potent | change in protein level of HDAC6 (HDAC6): no significant changes | change in protein level of HDAC1 (HDAC1): no significant changes | binding of HDAC3 compared with other HDACs (HDACs): more strongly | change in protein level of HDAC2 (HDAC2): no significant changes | time for HDAC3 to rebound to the steady level after washout (HDAC3; MDA-MB-468, 125 nM for 14 h then drug-free medium): more than 12 h | HDAC3 degraded (HDAC3; MDA-MB-468, 125 nM, 8 h treatment): 70% | start of HDAC3 degradation (HDAC3; MDA-MB-468, 125 nM, time course): ≤ 2 h | HDAC3 degradation after pre-incubation with proteasome inhibitor MG132 (HDAC3; MDA-MB-468, XZ9002 125 nM, MG132 1 μM for 1 h): blocked | HDAC3 degradation after pre-incubation with VHL ligand VH032 (HDAC3; MDA-MB-468, XZ9002 125 nM, VH032 10 μM for 1 h): blocked | suppression of clonogenic growth compared to XZ9002-NC (HCC1143): markedly more potent | suppression of clonogenic growth compared to XZ9002-NC (BT549): markedly more potent | potency to induce cytotoxicity compared to 15 (Cytotoxicity): less potent | histone acetylation ([1]; Fig. 2A and Fig. S2, moderate effects compared to 15 and CRBN-based PROTACs): dose-dependently increased | potency to induce histone hyperacetylation compared to 15 ([1]; Fig. S2): less potent | inhibition of clonogenic growth compared to XZ9002-NC (MDA-MB-468 cells): more effective
